Experiment [1] concerns the target Tubulin (Bos taurus, UniProt Q6B856+Q862L2+Q862F3). In words: Inhibitory activity against tubulin polymerization. Type of experiment: functional. The method in brief: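 Bovine brain microtubule protein (1 mg/mL) in 0.1 M MES, 1 mM EGTA, 0.5 mM MgCl2, pH 6.8, with 5% DMSO final. Compound at 0.30–100 µM, held 30 min at 4 °C, then warmed to 37 °C with 1 mM GTP. Turbidity followed at 350 nm; the 30 min value is plotted against log concentration. IC50 by least squares, triplicate.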

The subject of experiment [2] is P388. In words: Effective concentration to inhibit cell proliferation by 50% relative to untreated control cell after 72 hr of continuous exposure in P388 cell line. Format: functional, cell-based. To be noted: Mus musculus, P388, 72 h.
Experiment [3] deals with P388. Nature of the experiment: Effective concentration to inhibit cell proliferation by 50% relative to untreated control cell after 72 hr of continuous exposure in P388/4.0 r-M cell line. To be noted: Mus musculus, P388, 72 h. Format: functional, cell-based.
The test system of experiment [4] is HCT-116. In words: Effective concentration to inhibit cell proliferation by 50% relative to untreated control cell after 72 hr of continuous exposure in HCT116-C9 cell line. Format: functional, cell-based. To be noted: Homo sapiens, HCT-116, 72 h.
The subject of experiment [5] is HCT-116. In words: Effective concentration to inhibit cell proliferation by 50% relative to untreated control cell after 72 hr of continuous exposure in HCT116-C9 -C1cell line. Format: functional, cell-based. To be noted: Homo sapiens, HCT-116, 72 h.
A short description of experiment [6]: Relative resistance value as the ratio of IC50 for the resistant cell line to that of parental cell line. Type of experiment: functional. The method in brief: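 Ratio of MTT IC50 (72 h exposure) in the resistant subclone to that in the parental line: P388/4.0r-M versus P388, and HCT116-C9-C1 versus HCT116-C9. IC50s come from two triplicate runs each.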

“And” between values parts separate entries of the source, which are not always exact repeats. Equal entries are not always repeated.

In the case of `NS(=O)(=O)c1ccc(S(=O)(=O)Nc2cccc3cc[nH]c23)cc1`, in experiment [1], the IC50 (usually the concentration that gives 50% inhibition) is greater than 100000 nM.
`COc1ccc(S(=O)(=O)Nc2cccc3c(Cl)c[nH]c23)cc1`: the IC50 in experiment [2] turned out to be 1200 nM; in experiment [1], 9500 nM; in experiment [3] it was 1200 nM; in experiment [4] it was 370 nM; in experiment [5], 2200 nM.
`N#Cc1ccc(S(=O)(=O)Nc2cccc3c(Cl)c[nH]c23)cc1`: the half-inhibitory concentration (IC50) in experiment [1] was greater than 100000 nM.
On the same count and under the same terms, under `COc1ccc(S(=O)(=O)Nc2cccc3cc(Cl)[nH]c23)cc1` stands 2100 nM; under `NS(=O)(=O)c1ccc(C(=O)Nc2cccc3c(Cl)c[nH]c23)cc1`, greater than 100000 nM.
Turning to `COc1ccc(S(=O)(=O)Nc2cccnc2Nc2ccc(O)cc2)cc1` [ABT-751], the IC50 came to 190 nM in experiment [2]; 2200 nM in experiment [1]; 15000 nM in experiment [3]; 900 nM in experiment [4]; 960 nM in experiment [5].
On to `NS(=O)(=O)c1ccc(S(=O)(=O)Nc2cccc3c(Cl)c[nH]c23)cc1` [INDISULAM], for which the Relative resistance in experiment [6] is 0.97 and 1.4. In addition, the IC50 in experiment [2] is 610 nM; in experiment [1], greater than 100000 nM; in experiment [3] it was 590 nM; in experiment [4] it was 210 nM; in experiment [5], 29000 nM.

These data come from ChEMBL document CHEMBL1135639, “Array-based structure and gene expression relationship study of antitumor sulfonamides including N-[2-[(4-hydroxyphenyl)amino]-3-pyridinyl]-4-methoxybenzenesulfonamide and N-(3-chloro-7-indolyl)-1,4-benzenedisulfonamide” (J Med Chem, 2002).
